# Test results from ChEMBL document CHEMBL1132491, “Benzimidazole derivatives. 2. Synthesis and structure-activity relationships of new azabicyclic benzimidazole-4-carboxylic acid derivatives with affinity for serotoninergic 5-HT(3) receptors” (J Med Chem, 1999).
# Tests used:
# [1] = biological target: T1, Serotonin 3 (5-HT3) receptor (Rattus norvegicus, UniProt P35563+Q9JJ16); experiment: Compound was evaluated for its in vitro affinity at serotonergic 5-hydroxytryptamine 3 receptor by radioligand binding assay, using [3H]-LY 278584 in rat cerebral cortex membranes.; format: cell membranes
# T1 sequence (P35563 whole entry): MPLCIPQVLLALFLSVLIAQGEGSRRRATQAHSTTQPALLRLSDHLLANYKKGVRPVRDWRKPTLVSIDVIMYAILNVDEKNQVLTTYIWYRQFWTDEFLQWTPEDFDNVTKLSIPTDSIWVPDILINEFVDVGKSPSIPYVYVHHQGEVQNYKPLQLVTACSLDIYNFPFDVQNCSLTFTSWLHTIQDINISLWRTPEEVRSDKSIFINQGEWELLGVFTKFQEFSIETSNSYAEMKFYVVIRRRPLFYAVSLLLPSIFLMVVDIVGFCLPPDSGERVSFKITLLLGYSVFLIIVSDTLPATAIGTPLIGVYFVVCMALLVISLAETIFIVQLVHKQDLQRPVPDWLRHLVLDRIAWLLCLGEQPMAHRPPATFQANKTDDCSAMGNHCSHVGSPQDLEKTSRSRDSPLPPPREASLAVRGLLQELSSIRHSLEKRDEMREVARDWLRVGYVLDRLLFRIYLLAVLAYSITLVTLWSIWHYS
# T1 sequence (Q9JJ16 whole entry): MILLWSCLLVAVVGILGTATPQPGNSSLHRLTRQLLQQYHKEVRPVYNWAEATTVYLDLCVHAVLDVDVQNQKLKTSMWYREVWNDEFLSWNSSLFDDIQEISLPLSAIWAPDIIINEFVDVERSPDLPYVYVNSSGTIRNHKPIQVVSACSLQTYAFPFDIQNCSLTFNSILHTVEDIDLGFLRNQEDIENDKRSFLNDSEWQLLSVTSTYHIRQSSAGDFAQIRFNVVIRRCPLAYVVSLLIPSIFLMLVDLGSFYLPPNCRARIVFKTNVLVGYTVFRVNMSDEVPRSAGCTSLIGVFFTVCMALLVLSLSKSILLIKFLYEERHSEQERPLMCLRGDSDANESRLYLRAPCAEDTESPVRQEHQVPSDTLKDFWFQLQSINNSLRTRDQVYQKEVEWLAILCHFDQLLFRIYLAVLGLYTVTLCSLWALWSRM
# [2] = biological target: Serotonin 3 (5-HT3) receptor (Homo sapiens) (UniProt P46098+A5X5Y0+O95264+Q70Z44+Q8WXA8); settings: Cavia porcellus; Ileum
# [3] = species on record: Cavia porcellus; experiment: Single-point analysis using 5(10e-9) M concentration of the antagonist (pA2= -log([B]/concentration ratio-1); [B] =concentration of the antagonist).; format: functional; settings: read-out: pA2 (converted)
# In short: (§1)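 Ileal strip preparation with methysergide 10^-6 M present. Paired noncumulative 5-HT curves are run, with the antagonist at 5×10^-9 M added 30 min before the second curve. The concentration ratio is taken at the 5-HT level giving 50% of the control maximum in the ≥10^-6 M phase. Single-point pA2 = −log([B]/(CR−1)) (Furchgott).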
# [4] = species on record: Cavia porcellus; experiment: Single-point analysis using 5(10e-9) M concentration of the antagonist (pA2= -log([B]/concentration ratio-1); [B] =concentration of the antagonist); format: functional; settings: read-out: pA2 (converted); in short: as §1
# [5] = biological target: 5-hydroxytryptamine receptor 4 (Rattus norvegicus, UniProt Q62758); experiment: In vitro affinity at serotonergic 5-hydroxytryptamine 4 receptor by radioligand binding assay using [3H]GR-113808 in rat striatum membranes.; format: cell membranes
# [6] = biological target: T1, Serotonin 3 (5-HT3) receptor; experiment: In vitro affinity at serotonergic 5-hydroxytryptamine 3 receptor by radioligand binding assay, using [3H]-LY 278584 in rat cerebral cortex membranes.; format: cell membranes
# In short: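 Rat cerebral cortex membranes prepared in 0.32 M sucrose, then washed in 50 mM Tris-HCl pH 7.4 and preincubated at 37 °C for 10 min. About 2 mg/mL protein incubated 30 min at 25 °C with 0.7 nM [3H]LY 278584 and six competitor concentrations. Buffer contained pargyline, ascorbate and CaCl2. Nonspecific binding defined with 10 μM 5-HT. Triplicates, filtration, scintillation counting. Ki from IC50 via Cheng–Prusoff, means of 2–4 assays.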
# 5-hydroxytryptamine receptor 4, sequence (Q62758 whole entry): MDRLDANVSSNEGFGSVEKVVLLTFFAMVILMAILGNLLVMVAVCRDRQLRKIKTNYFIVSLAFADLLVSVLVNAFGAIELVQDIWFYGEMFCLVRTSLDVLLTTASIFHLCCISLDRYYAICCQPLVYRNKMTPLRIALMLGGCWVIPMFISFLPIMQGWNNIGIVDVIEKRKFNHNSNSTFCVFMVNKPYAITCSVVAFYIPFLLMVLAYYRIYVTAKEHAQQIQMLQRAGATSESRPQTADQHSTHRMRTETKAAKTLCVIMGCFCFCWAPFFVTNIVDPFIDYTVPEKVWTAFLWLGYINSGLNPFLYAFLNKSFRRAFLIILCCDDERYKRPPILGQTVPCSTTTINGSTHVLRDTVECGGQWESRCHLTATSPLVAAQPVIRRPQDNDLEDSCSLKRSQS
SMILES,Ki [5],Ki [6],also measured
CN1C2CCCC1CC(OC(=O)c1cccc3nc[nH]c13)C2 (stereo not given),–,–,Ki [1]: 678 nM
Cc1nccn1CC1CCc2c(c3ccccc3n2C)C1=O (stereo not given) [ONDANSETRON],–,–,ED50 [2]: 43000 nM; Kb [3]: 0.126 nM
CCC1CCN(C)C[C@H]1NC(=O)c1cccc2[nH]cnc12 (stereo not given in full),> 1000 nM,2.6 nM,Kb [4]: 0.251 nM
CN1C2CCC1CC(OC(=O)c1cc(Cl)cc3[nH]cnc13)C2 (stereo not given),356 nM,61.2 nM,–
O=C(NC1CN2CCC1CC2)c1cc(Br)cc2nc[nH]c12 (stereo not given),168 nM,0.29 nM,–
CN1C2CCC1CC(NC(=O)c1cc(Cl)cc3nc[nH]c13)C2 (stereo not given),319 nM,16.6 nM,–
Nc1c(Br)cc(C(=O)NC2CN3CCC2CC3)c2[nH]cnc12 (stereo not given),227 nM,0.42 nM,–
O=C(NC1CN2CCC1CC2)c1cc(Br)c([N+](=O)[O-])c2nc[nH]c12 (stereo not given),> 10000 nM,8.8 nM,–
O=C(N[C@H]1CN2CCC1CC2)c1cc(Cl)cc2nc[nH]c12,205 nM,0.76 nM,–
O=C(N[C@H]1CN2CCC1CC2)c1cc(Br)cc2nc[nH]c12,270 nM,3.4 nM,–
CCC1CCN(C)C[C@@H]1NC(=O)c1cccc2nc[nH]c12 (stereo not given in full),> 10000 nM,38.3 nM,–
CN1C2CCC1CC(OC(=O)c1cccc3[nH]cnc13)C2 (stereo in doubt; 23),> 10000 nM,–,Ki [1]: > 1000 nM
O=C(N[C@@H]1CN2CCC1CC2)c1cc(Cl)c([N+](=O)[O-])c2nc[nH]c12,> 1000 nM,1.7 nM,ED50 [2]: 68000 nM; Kb [4]: 0.794 nM
CN1C2CCCC1CC(OC(=O)c1cc(Cl)cc3[nH]cnc13)C2 (stereo not given),–,88.7 nM,–
CN1C2CCC1CC(OC(=O)c1cccc3[nH]cnc13)C2 (stereo in doubt; 24),> 10000 nM,–,Ki [1]: > 1000 nM
CN1C2CCCC1CC(NC(=O)c1nn(C)c3ccccc13)C2 (stereo not given) [GRANISETRON],> 1000 nM,–,–
CN1C2CCCC1CC(NC(=O)c1cc(Cl)cc3nc[nH]c13)C2 (stereo not given),> 1000 nM,83 nM,–
Nc1ccc(C(=O)NC2CN3CCC2CC3)c2[nH]cnc12 (stereo not given),779 nM,2.4 nM,–
Nc1c(Cl)cc(C(=O)NC2CN3CCC2CC3)c2[nH]cnc12 (stereo not given),187 nM,0.24 nM,–
O=C(NC1CN2CCC1CC2)c1cc(Cl)c([N+](=O)[O-])c2nc[nH]c12 (stereo not given),> 1000 nM,5.2 nM,–
O=C(N[C@@H]1CN2CCC1CC2)c1cc(Cl)cc2nc[nH]c12,> 10000 nM,0.13 nM,ED50 [2]: 17000 nM; Kb [4]: 0.126 nM
CN1C2CCCC1CC(NC(=O)c1cccc3[nH]cnc13)C2 (stereo not given),> 10000 nM,230 nM,–
O=C(N[C@@H]1CN2CCC1CC2)c1cc(Br)cc2nc[nH]c12,38.3 nM,0.28 nM,–
CN1C2CCC1CC(NC(=O)c1cccc3[nH]cnc13)C2 (stereo not given),> 10000 nM,118 nM,–
